Test results reported in ChEMBL document CHEMBL4334482, “Cysteine Residue Containing Merocytochalasans and 17,18-seco-Aspochalasins from Aspergillus micronesiensis” (J Nat Prod, 2019).
Values after ≈ are worked out from the molar mass of the structure shown. Active and inactive are the calls of the source. No cut-off for these calls is given here.

What was measured:
HL-60 = test: Cytotoxicity against human HL60 cells assessed as reduction in cell viability by MTS assay; type: functional, cell-based
Method in brief: (§1)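 In vitro cytotoxicity was tested on a panel of five human cancer lines (HL60, A549, Hep3B, MCF-7, SW480), following an earlier published method. Values are reported as IC50 in μM.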

A549 = test: Cytotoxicity against human A549 cells assessed as reduction in cell viability by MTS assay; type: functional, cell-based; method in brief: as §1
Hep 3B2 = test: Cytotoxicity against human Hep3B cells assessed as reduction in cell viability by MTS assay; type: functional, cell-based; method in brief: as §1
MCF7 = test: Cytotoxicity against human MCF7 cells assessed as reduction in cell viability by MTS assay; type: functional, cell-based; method in brief: as §1
SW480 = test: Cytotoxicity against human SW480 cells assessed as reduction in cell viability by MTS assay; type: functional, cell-based; method in brief: as §1
Staphylococcus aureus [1] = test: Antibacterial activity against Staphylococcus aureus; type: functional
Staphylococcus aureus [2] = test: Antibacterial activity against methicillin-resistant Staphylococcus aureus; type: functional
Candida albicans = test: Antifungal activity against Candida albicans assessed as reduction in fungal growth incubated for 48 hrs by two fold serial dilution method; type: functional

Row | SMILES | IC50 (HL-60) | IC50 (A549) | IC50 (Hep 3B2) | IC50 (MCF7) | IC50 (SW480) | MIC50 (Staphylococcus aureus [1]) | MIC90 (Staphylococcus aureus [1]) | MIC50 (Staphylococcus aureus [2]) | MIC90 (Staphylococcus aureus [2]) | MIC50 (Candida albicans) | MIC90 (Candida albicans) | Activity (HL-60) | Activity (A549) | Activity (Hep 3B2) | Activity (MCF7) | Activity (SW480)
1 | COC(=O)[C@H](O)CS[C@@H]1CC(=O)[C@H](O)CC/C(C)=C/[C@H]2C=C(C)[C@@H](C)[C@H]3[C@H](CC(C)C)NC(=O)[C@]32C1=O | 3 µM | 16.7 µM | 8.2 µM | 17.1 µM | 13.6 µM | 14.5 µg/mL (≈ 27.1 µM) | 27 µg/mL (≈ 50.4 µM) | 10.6 µg/mL (≈ 19.8 µM) | 14.7 µg/mL (≈ 27.4 µM) | 94.7 µg/mL (≈ 177 µM) | > 100 µg/mL |  |  |  |  | 
2 | COC(=O)CC/C(C)=C/[C@H]1C=C(C)[C@@H](C)[C@H]2[C@H](CC(C)C)NC(=O)[C@]21C(=O)CCC(=O)O |  |  |  |  |  |  |  |  |  |  |  | inactive | inactive | inactive | inactive | inactive
3 | CC(=O)NCCS[C@@H]1CC(=O)[C@H](O)CC/C(C)=C/[C@H]2C=C(C)[C@@H](C)[C@H]3[C@H](CC(C)C)NC(=O)[C@]32C1=O | 9.3 µM | > 20 µM | 19.9 µM | 16.1 µM | 10.1 µM | 40.8 µg/mL (≈ 78.7 µM) | 58.5 µg/mL (≈ 113 µM) | 17.5 µg/mL (≈ 33.7 µM) | 28.4 µg/mL (≈ 54.8 µM) | 43.3 µg/mL (≈ 83.5 µM) | 89.9 µg/mL (≈ 173 µM) |  |  |  |  | 
4 | COC(=O)CCC(=O)[C@@]12C(=O)N[C@@H](CC(C)C)[C@@H]1[C@H](C)C(C)=C[C@@H]2/C=C(\C)CCC(=O)O |  |  |  |  |  |  |  |  |  |  |  | inactive | inactive | inactive | inactive | inactive
